Laboratory results from ChEMBL document CHEMBL4270536, “Preparation, characterisation and biological evaluation of new N-phenyl amidobenzenesulfonates and N-phenyl ureidobenzenesulfonates inducing DNA double-strand breaks. Part 3. Modulation of ring A” (Eur J Med Chem, 2018).

Each compound was assayed on HT-1080 (assay: Antiproliferative activity against human HT1080 cells after 48 hrs by SRB assay). Conditions: HT-1080, 48 h.
Assay type: functional, cell-based
Method in brief: (§1)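 Cells grown in DMEM with 5% FBS at 37 C; seeded per well at 2.5 x 10^3 (HT-1080), 4.0 x 10^3 (HT-29), 3.0 x 10^3 (M21) or 2.5 x 10^3 (MCF7). Drugs from 40 mM DMSO stock, serial dilutions, final 100 µM to 78 nM, DMSO <0.5%.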

Row | SMILES | IC50
1 | CCCC(=O)Nc1cccc(S(=O)(=O)Oc2ccccc2C(C)C)c1 | 15 µM
2 | CC(C)c1ccccc1OS(=O)(=O)c1ccc(NC(=O)NCC2CCCC2)cc1 | 6 µM
3 | CC(C)c1ccccc1OS(=O)(=O)c1cccc(NC(=O)CCCl)c1 | 8.2 µM
4 | CC(C)c1ccccc1OS(=O)(=O)c1ccc(NC(=O)CCCCl)cc1 | 3.8 µM
5 | CC(=O)Nc1ccc(S(=O)(=O)Oc2ccccc2I)cc1 | 17 µM
6 | CCCCCC(=O)Nc1cccc(S(=O)(=O)Oc2ccccc2C(C)C)c1 | 11 µM
7 | CCCCCC(=O)Nc1ccc(S(=O)(=O)Oc2ccccc2C(C)C)cc1 | 6.3 µM
8 | CC(C)C(=O)Nc1ccc(S(=O)(=O)Oc2ccccc2C(C)C)cc1 | 4.9 µM
9 | O=C(CCCCl)Nc1ccc(S(=O)(=O)Oc2ccccc2I)cc1 | 12 µM
10 | CC(C)(C)C(=O)Nc1ccc(S(=O)(=O)Oc2ccccc2I)cc1 | 2.6 µM
11 | CC(=O)Nc1cccc(S(=O)(=O)Oc2ccccc2C(C)C)c1 | 21 µM
12 | O=C(NCC1CCCC1)Nc1ccc(S(=O)(=O)Oc2ccccc2I)cc1 | 6.1 µM

Each compound was assayed on HT-29 (assay: Antiproliferative activity against human HT-29 cells after 48 hrs by SRB assay). Conditions: HT-29, 48 h.
Assay type: functional, cell-based
Method in brief: as §1

Row | SMILES | IC50
13 | CCCC(=O)Nc1cccc(S(=O)(=O)Oc2ccccc2C(C)C)c1 | 13 µM
14 | CC(C)c1ccccc1OS(=O)(=O)c1ccc(NC(=O)NCC2CCCC2)cc1 | 6.8 µM
15 | CC(C)c1ccccc1OS(=O)(=O)c1cccc(NC(=O)CCCl)c1 | 11 µM
16 | CC(C)c1ccccc1OS(=O)(=O)c1ccc(NC(=O)CCCCl)cc1 | 6.2 µM
17 | CC(=O)Nc1ccc(S(=O)(=O)Oc2ccccc2I)cc1 | 23 µM
18 | CCCCCC(=O)Nc1cccc(S(=O)(=O)Oc2ccccc2C(C)C)c1 | 19 µM
19 | CCCCCC(=O)Nc1ccc(S(=O)(=O)Oc2ccccc2C(C)C)cc1 | 6.4 µM
20 | CC(C)C(=O)Nc1ccc(S(=O)(=O)Oc2ccccc2C(C)C)cc1 | 14 µM
21 | O=C(CCCCl)Nc1ccc(S(=O)(=O)Oc2ccccc2I)cc1 | 9.1 µM
22 | CC(C)(C)C(=O)Nc1ccc(S(=O)(=O)Oc2ccccc2I)cc1 | 9.5 µM
23 | CC(=O)Nc1cccc(S(=O)(=O)Oc2ccccc2C(C)C)c1 | 27 µM
24 | O=C(NCC1CCCC1)Nc1ccc(S(=O)(=O)Oc2ccccc2I)cc1 | 7.6 µM

What follows are compounds tested on M21 (assay: Antiproliferative activity against human M21 cells after 48 hrs by SRB assay). Conditions: M21, 48 h.
Assay type: functional, cell-based
Method in brief: as §1

Row | SMILES | IC50
25 | CCCC(=O)Nc1cccc(S(=O)(=O)Oc2ccccc2C(C)C)c1 | 20 µM
26 | CC(C)c1ccccc1OS(=O)(=O)c1ccc(NC(=O)NCC2CCCC2)cc1 | 6.6 µM
27 | CC(C)c1ccccc1OS(=O)(=O)c1cccc(NC(=O)CCCl)c1 | > 40 µM
28 | CC(C)c1ccccc1OS(=O)(=O)c1ccc(NC(=O)CCCCl)cc1 | 5.1 µM
29 | CC(=O)Nc1ccc(S(=O)(=O)Oc2ccccc2I)cc1 | 27 µM
30 | CCCCCC(=O)Nc1cccc(S(=O)(=O)Oc2ccccc2C(C)C)c1 | 11 µM
31 | CCCCCC(=O)Nc1ccc(S(=O)(=O)Oc2ccccc2C(C)C)cc1 | 6.7 µM
32 | CC(C)C(=O)Nc1ccc(S(=O)(=O)Oc2ccccc2C(C)C)cc1 | 11 µM
33 | O=C(CCCCl)Nc1ccc(S(=O)(=O)Oc2ccccc2I)cc1 | 7.2 µM
34 | CC(C)(C)C(=O)Nc1ccc(S(=O)(=O)Oc2ccccc2I)cc1 | 8.3 µM
35 | CC(=O)Nc1cccc(S(=O)(=O)Oc2ccccc2C(C)C)c1 | 31 µM
36 | O=C(NCC1CCCC1)Nc1ccc(S(=O)(=O)Oc2ccccc2I)cc1 | 7.6 µM

These compounds were tested on MCF7 (assay: Antiproliferative activity against human MCF7 cells after 48 hrs by SRB assay). Conditions: MCF7, 48 h.
Assay type: functional, cell-based
Method in brief: as §1

Row | SMILES | IC50
37 | CCCC(=O)Nc1cccc(S(=O)(=O)Oc2ccccc2C(C)C)c1 | 9.4 µM
38 | CC(C)c1ccccc1OS(=O)(=O)c1ccc(NC(=O)NCC2CCCC2)cc1 | 7.1 µM
39 | CC(C)c1ccccc1OS(=O)(=O)c1cccc(NC(=O)CCCl)c1 | 12 µM
40 | CC(C)c1ccccc1OS(=O)(=O)c1ccc(NC(=O)CCCCl)cc1 | 5.2 µM
41 | CC(=O)Nc1ccc(S(=O)(=O)Oc2ccccc2I)cc1 | 27 µM
42 | CCCCCC(=O)Nc1cccc(S(=O)(=O)Oc2ccccc2C(C)C)c1 | 12 µM
43 | CCCCCC(=O)Nc1ccc(S(=O)(=O)Oc2ccccc2C(C)C)cc1 | 5.3 µM
44 | CC(C)C(=O)Nc1ccc(S(=O)(=O)Oc2ccccc2C(C)C)cc1 | 8.6 µM
45 | O=C(CCCCl)Nc1ccc(S(=O)(=O)Oc2ccccc2I)cc1 | 6.3 µM
46 | CC(C)(C)C(=O)Nc1ccc(S(=O)(=O)Oc2ccccc2I)cc1 | 6.6 µM
47 | CC(=O)Nc1cccc(S(=O)(=O)Oc2ccccc2C(C)C)c1 | 21 µM
48 | O=C(NCC1CCCC1)Nc1ccc(S(=O)(=O)Oc2ccccc2I)cc1 | 6.6 µM

These compounds were tested on M21 (assay: Cell cycle arrest in human M21 cells assessed as accumulation at sub-G1 phase at 2 times IC50 after 24 hrs by DAPI staining based flow cytometry relative to control). Conditions: not given.
Assay type: functional
Method in brief: (§2)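 Flow cytometry in M21 cells seeded in six-well plates, allowed 24 h, then exposed 24 h to drug (2- or 5-fold IC50); DMSO 0.5% control. Trypsinized, PBS-washed, fixed in ice-cold EtOH, stained with 2 mg/mL DAPI in PBS; sub-G1, G0/G1, S and G2/M fractions measured on LSR II cytometer.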

Row | SMILES | Activity
49 | CCCC(=O)Nc1cccc(S(=O)(=O)Oc2ccccc2C(C)C)c1 | 3%
50 | CC(C)c1ccccc1OS(=O)(=O)c1ccc(NC(=O)CCCCl)cc1 | 0.2%
51 | CCCCCC(=O)Nc1cccc(S(=O)(=O)Oc2ccccc2C(C)C)c1 | 1.5%
52 | CCCCCC(=O)Nc1ccc(S(=O)(=O)Oc2ccccc2C(C)C)cc1 | 3.7%
53 | CC(C)C(=O)Nc1ccc(S(=O)(=O)Oc2ccccc2C(C)C)cc1 | 0.2%
54 | O=C(CCCCl)Nc1ccc(S(=O)(=O)Oc2ccccc2I)cc1 | 0.2%
55 | CC(C)(C)C(=O)Nc1ccc(S(=O)(=O)Oc2ccccc2I)cc1 | 0%

What follows are compounds tested on M21 (assay: Cell cycle arrest in human M21 cells assessed as accumulation at G0/G1 phase at 2 times IC50 after 24 hrs by DAPI staining based flow cytometry relative to control). Conditions: not given.
Assay type: functional
Method in brief: as §2

Row | SMILES | Activity
56 | CCCC(=O)Nc1cccc(S(=O)(=O)Oc2ccccc2C(C)C)c1 | 64.2%
57 | CC(C)c1ccccc1OS(=O)(=O)c1ccc(NC(=O)CCCCl)cc1 | 55.3%
58 | CCCCCC(=O)Nc1cccc(S(=O)(=O)Oc2ccccc2C(C)C)c1 | 69%
59 | CCCCCC(=O)Nc1ccc(S(=O)(=O)Oc2ccccc2C(C)C)cc1 | 41.4%
60 | CC(C)C(=O)Nc1ccc(S(=O)(=O)Oc2ccccc2C(C)C)cc1 | 62%
61 | O=C(CCCCl)Nc1ccc(S(=O)(=O)Oc2ccccc2I)cc1 | 42%
62 | CC(C)(C)C(=O)Nc1ccc(S(=O)(=O)Oc2ccccc2I)cc1 | 55%

These compounds were tested on M21 (assay: Cell cycle arrest in human M21 cells assessed as accumulation at S phase at 2 times IC50 after 24 hrs by DAPI staining based flow cytometry relative to control). Conditions: not given.
Assay type: functional
Method in brief: as §2

Row | SMILES | Activity
63 | CCCC(=O)Nc1cccc(S(=O)(=O)Oc2ccccc2C(C)C)c1 | 14.4%
64 | CC(C)c1ccccc1OS(=O)(=O)c1ccc(NC(=O)CCCCl)cc1 | 19.3%
65 | CCCCCC(=O)Nc1cccc(S(=O)(=O)Oc2ccccc2C(C)C)c1 | 16%
66 | CCCCCC(=O)Nc1ccc(S(=O)(=O)Oc2ccccc2C(C)C)cc1 | 28.3%
67 | CC(C)C(=O)Nc1ccc(S(=O)(=O)Oc2ccccc2C(C)C)cc1 | 27.3%
68 | O=C(CCCCl)Nc1ccc(S(=O)(=O)Oc2ccccc2I)cc1 | 17.1%
69 | CC(C)(C)C(=O)Nc1ccc(S(=O)(=O)Oc2ccccc2I)cc1 | 29.1%

What follows are compounds tested on M21 (assay: Cell cycle arrest in human M21 cells assessed as accumulation at G2/M phase at 2 times IC50 after 24 hrs by DAPI staining based flow cytometry relative to control). Conditions: not given.
Assay type: functional
Method in brief: as §2

Row | SMILES | Activity
70 | CCCC(=O)Nc1cccc(S(=O)(=O)Oc2ccccc2C(C)C)c1 | 18.4%
71 | CC(C)c1ccccc1OS(=O)(=O)c1ccc(NC(=O)CCCCl)cc1 | 25.2%
72 | CCCCCC(=O)Nc1cccc(S(=O)(=O)Oc2ccccc2C(C)C)c1 | 13.5%
73 | CCCCCC(=O)Nc1ccc(S(=O)(=O)Oc2ccccc2C(C)C)cc1 | 26.6%
74 | CC(C)C(=O)Nc1ccc(S(=O)(=O)Oc2ccccc2C(C)C)cc1 | 10.5%
75 | O=C(CCCCl)Nc1ccc(S(=O)(=O)Oc2ccccc2I)cc1 | 40.7%
76 | CC(C)(C)C(=O)Nc1ccc(S(=O)(=O)Oc2ccccc2I)cc1 | 15.9%

What follows are compounds tested on M21 (assay: Cell cycle arrest in human M21 cells assessed as accumulation at S phase at 2 times IC50 after 24 hrs by DAPI staining based flow cytometry relative to control). Conditions: not given.

Row | SMILES | Activity
77 | CC(C)c1ccccc1OS(=O)(=O)c1ccc(NC(=O)NCC2CCCC2)cc1 | 14.3%
78 | O=C(NCC1CCCC1)Nc1ccc(S(=O)(=O)Oc2ccccc2I)cc1 | 18.9%

These compounds were tested on M21 (assay: Cell cycle arrest in human M21 cells assessed as accumulation at G2/M phase at 2 times IC50 after 24 hrs by DAPI staining based flow cytometry relative to control). Conditions: not given.

Row | SMILES | Activity
79 | CC(C)c1ccccc1OS(=O)(=O)c1ccc(NC(=O)NCC2CCCC2)cc1 | 21.7%
80 | O=C(NCC1CCCC1)Nc1ccc(S(=O)(=O)Oc2ccccc2I)cc1 | 24.8%

The compounds below were run on M21 (assay: Cell cycle arrest in human M21 cells assessed as accumulation at G0/G1 phase at 2 times IC50 after 24 hrs by DAPI staining based flow cytometry relative to control). Conditions: not given.

Row | SMILES | Activity
81 | CC(C)c1ccccc1OS(=O)(=O)c1ccc(NC(=O)NCC2CCCC2)cc1 | 63.9%
82 | O=C(NCC1CCCC1)Nc1ccc(S(=O)(=O)Oc2ccccc2I)cc1 | 56.2%

What follows are compounds tested on M21 (assay: Cell cycle arrest in human M21 cells assessed as accumulation at sub-G1 phase at 2 times IC50 after 24 hrs by DAPI staining based flow cytometry relative to control). Conditions: not given.

Row | SMILES | Activity
83 | CC(C)c1ccccc1OS(=O)(=O)c1ccc(NC(=O)NCC2CCCC2)cc1 | 0.1%
84 | O=C(NCC1CCCC1)Nc1ccc(S(=O)(=O)Oc2ccccc2I)cc1 | 0.1%
